According to ChEMBL document CHEMBL4373711, “Development of 3,5-Dinitrophenyl-Containing 1,2,4-Triazoles and Their Trifluoromethyl Analogues as Highly Efficient Antitubercular Agents Inhibiting Decaprenylphosphoryl-β-d-ribofuranose 2'-Oxidase” (J Med Chem, 2019):

Tests used:
[1] = test system: Mycobacterium tuberculosis; test: Antimycobacterial activity against multi-drug resistant Mycobacterium tuberculosis Praha 1 after 14 days; format: functional; settings: for MIC99: Praha 1, 336 h
Procedure, shortened: (§1)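 M. tuberculosis strains (H37Rv and clinical MDR/XDR isolates) tested by microdilution in Šula's semisynthetic medium. Compounds were dissolved in DMSO and tested at 32 to 0.03 µM in twofold steps. Inoculum was a 1.0 McFarland suspension diluted 10-3. Plates were incubated at 37 °C and read at 14 and 21 days.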

[2] = test system: Mycobacterium tuberculosis; test: Antimycobacterial activity against multi-drug resistant Mycobacterium tuberculosis 7357/1998 after 14 days; format: functional; settings: 7357/1998, 336 h; procedure, shortened: as §1
[3] = test system: Mycobacterium tuberculosis; test: Antimycobacterial activity against multi-drug resistant Mycobacterium tuberculosis 234/2005 after 21 days; format: functional; settings: 234/2005, 504 h; procedure, shortened: as §1
[4] = test system: Mycobacterium tuberculosis; test: Antimycobacterial activity against multi-drug resistant Mycobacterium tuberculosis Praha 4 after 14 days; settings: Praha 4, 336 h
[5] = test system: Mycobacterium tuberculosis; test: Antimycobacterial activity against multi-drug resistant Mycobacterium tuberculosis 8666/2010 after 21 days; format: functional; settings: 8666/2010, 504 h; procedure, shortened: as §1
[6] = test system: Mycobacterium tuberculosis; test: microbe, parasite or virus in culture; settings: 234/2005, 336 h
[7] = test system: Mycobacterium tuberculosis; test: Antimycobacterial activity against multi-drug resistant Mycobacterium tuberculosis 7357/1998 after 21 days; format: functional; settings: for MIC99: 7357/1998, 504 h; procedure, shortened: as §1
[8] = test system: Mycobacterium tuberculosis; test: Antimycobacterial activity against multi-drug resistant Mycobacterium tuberculosis 8666/2010 after 14 days; format: functional; settings: for MIC99: 8666/2010, 336 h; procedure, shortened: as §1
[9] = test system: Mycobacterium tuberculosis; test: Antimycobacterial activity against multi-drug resistant Mycobacterium tuberculosis Praha 1 after 21 days; format: functional; settings: Praha 1, 504 h; procedure, shortened: as §1
[10] = test system: Mycobacterium tuberculosis; test: Antimycobacterial activity against multi-drug resistant Mycobacterium tuberculosis Praha 4 after 21 days; format: functional; settings: Praha 4, 504 h; procedure, shortened: as §1
[11] = test system: Mycobacterium tuberculosis; test: Antimycobacterial activity against multi-drug resistant Mycobacterium tuberculosis 9449/2007 after 14 days; format: functional; settings: 9449/2007, 336 h; procedure, shortened: as §1
[12] = test system: Mycobacterium tuberculosis; test: Antimycobacterial activity against multi-drug resistant Mycobacterium tuberculosis 9449/2007 after 21 days; format: functional; settings: for MIC99: 9449/2007, 504 h; procedure, shortened: as §1

COc1ccc(CSc2nnc(-c3cc([N+](=O)[O-])cc(C(F)(F)F)c3)n2Cc2ccccc2)cc1
2 µM: MIC99 [3]
1 µM: MIC99 [6]
0.5 µM: MIC99 [1] | MIC99 [2] | MIC99 [4] | MIC99 [5] | MIC99 [7] | MIC99 [8] | MIC99 [9] | MIC99 [10] | MIC99 [11] | MIC99 [12]

COc1ccc(Cn2c(SCc3cc([N+](=O)[O-])cc([N+](=O)[O-])c3)nnc2-c2ccccc2)cc1
2 µM: MIC99 [1] | MIC99 [2] | MIC99 [4] | MIC99 [5] | MIC99 [6] | MIC99 [7] | MIC99 [8] | MIC99 [12]
4 µM: MIC99 [3] | MIC99 [9] | MIC99 [10] | MIC99 [11]

O=[N+]([O-])c1cc(CSc2nnc(-c3ccc(Br)cc3)n2Cc2ccccc2)cc([N+](=O)[O-])c1
4 µM: MIC99 [2] | MIC99 [3] | MIC99 [5] | MIC99 [6] | MIC99 [9] | MIC99 [10] | MIC99 [11]
2 µM: MIC99 [1] | MIC99 [4] | MIC99 [7] | MIC99 [8] | MIC99 [12]

Cn1c(SCc2ccc(Cl)cc2)nnc1-c1cc([N+](=O)[O-])cc([N+](=O)[O-])c1
0.06 µM: MIC99 [4]
0.125 µM: MIC99 [1] | MIC99 [2] | MIC99 [3] | MIC99 [5] | MIC99 [6] | MIC99 [7] | MIC99 [8] | MIC99 [9] | MIC99 [10] | MIC99 [11] | MIC99 [12]

O=[N+]([O-])c1cc(-c2nnc(SCc3ccc(Cl)c(Cl)c3)n2Cc2ccccc2)cc([N+](=O)[O-])c1
0.25 µM: MIC99 [1] | MIC99 [2] | MIC99 [3] | MIC99 [5] | MIC99 [6] | MIC99 [7] | MIC99 [8] | MIC99 [9] | MIC99 [11] | MIC99 [12]
0.125 µM: MIC99 [4] | MIC99 [10]

Cn1c(SCc2ccccc2)nnc1-c1cc([N+](=O)[O-])cc([N+](=O)[O-])c1
0.03 µM: MIC99 [1] | MIC99 [2] | MIC99 [3] | MIC99 [4] | MIC99 [5] | MIC99 [6] | MIC99 [7] | MIC99 [8] | MIC99 [9] | MIC99 [10] | MIC99 [11] | MIC99 [12]

GENTAMICIN
2 µM: MIC>99 [8]
1 µM: MIC>99 [1] | MIC>99 [7] | MIC>99 [12]

COc1ccc(CSc2nnc(-c3cc([N+](=O)[O-])cc([N+](=O)[O-])c3)n2Cc2ccccc2)cc1
0.03 µM: MIC99 [1] | MIC99 [2] | MIC99 [3] | MIC99 [4] | MIC99 [5] | MIC99 [6] | MIC99 [7] | MIC99 [8] | MIC99 [9] | MIC99 [10] | MIC99 [11] | MIC99 [12]

CC1COc2c(N3CCN(C)CC3)c(F)cc3c(=O)c(C(=O)O)cn1c23 (stereo not drawn) [OFLOXACIN]
> 16 µM: MIC99 [4]

CCn1c(SCc2ccccc2)nnc1-c1cc([N+](=O)[O-])cc([N+](=O)[O-])c1
0.03 µM: MIC99 [1] | MIC99 [2] | MIC99 [3] | MIC99 [4] | MIC99 [5] | MIC99 [6] | MIC99 [7] | MIC99 [8] | MIC99 [9] | MIC99 [10] | MIC99 [11] | MIC99 [12]

O=[N+]([O-])c1cc(CSc2nnc(-c3ccccc3)n2Cc2ccccc2)cc([N+](=O)[O-])c1
2 µM: MIC99 [1] | MIC99 [4] | MIC99 [7] | MIC99 [8]
4 µM: MIC99 [2] | MIC99 [3] | MIC99 [5] | MIC99 [6] | MIC99 [9] | MIC99 [10] | MIC99 [11] | MIC99 [12]
